Measurements taken from ChEMBL document CHEMBL3585281, “Antibacterial Labdane Diterpenoids from Vitex vestita” (2015).

Key:
Assay type in all cases: functional
Corynebacterium striatum = experiment: Antibacterial activity against Corynebacterium striatum N840 after 18 hrs by agar dilution method; details: N840, 18 h
Method in brief: (§1)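 Agar-dilution MIC against Gram-positive strains. Compounds in DMSO, geometric dilutions giving final 100−0.75 mg/L in Mueller Hinton agar. Strains grown 18 h at 37 °C in trypticase soy broth, diluted in sterile water, spotted by Steers inoculator (about 1000 UFC/spot). Plates incubated 18 h at 37 °C; DMSO blank; ofloxacin positive control. MIC = lowest concentration with no visible growth.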

[1] = test system: Staphylococcus haemolyticus; experiment: Antibacterial activity against Staphylococcus haemolyticus CIP 8156 after 18 hrs by agar dilution method; details: CIP 8156, 18 h; method in brief: as §1
Bacillus cereus [2] = experiment: Antibacterial activity against Bacillus cereus N190 after 18 hrs by agar dilution method; details: N190, 18 h; method in brief: as §1
Bacillus spizizenii = experiment: Antibacterial activity against Bacillus subtilis ATCC 6633 after 18 hrs by agar dilution method; details: ATCC 6633, 18 h; method in brief: as §1
Staphylococcus aureus [3] = experiment: Antibacterial activity against Staphylococcus aureus CRBIP 2121 after 18 hrs by agar dilution method; details: CRBIP 2121, 18 h; method in brief: as §1
Listeria monocytogenes [4] = experiment: Antibacterial activity against Listeria monocytogenes N851 after 18 hrs by agar dilution method; details: N851, 18 h; method in brief: as §1
[5] = test system: Staphylococcus saprophyticus; experiment: Antibacterial activity against Staphylococcus saprophyticus E260 after 18 hrs by agar dilution method; details: E260, 18 h; method in brief: as §1
Staphylococcus aureus [6] = experiment: Antibacterial activity against Staphylococcus aureus ATCC 9144 oxford after 18 hrs by agar dilution method; method in brief: as §1
[7] = test system: Staphylococcus saprophyticus; experiment: Antibacterial activity against Staphylococcus saprophyticus CIP 76125 after 18 hrs by agar dilution method; details: CIP 76125, 18 h; method in brief: as §1
Listeria monocytogenes [8] = experiment: Antibacterial activity against Listeria monocytogenes N783 after 18 hrs by agar dilution method; details: N783, 18 h; method in brief: as §1
Mammaliicoccus sciuri = experiment: Antibacterial activity against Staphylococcus sciuri N993 after 18 hrs by agar dilution method; details: N993, 18 h; method in brief: as §1
[9] = test system: Staphylococcus epidermidis; experiment: Antibacterial activity against Staphylococcus epidermidis CIP 53124 after 18 hrs by agar dilution method; details: CIP 53124, 18 h; method in brief: as §1
Staphylococcus aureus [10] = experiment: Antibacterial activity against Staphylococcus aureus ATCC 25923 after 18 hrs by agar dilution method; details: ATCC 25923, 18 h; method in brief: as §1
Enterococcus faecium [11] = experiment: Antibacterial activity against Enterococcus faecium CIP 103014 after 18 hrs by agar dilution method; details: CIP 103014, 18 h; method in brief: as §1
Bacillus cereus [12] = experiment: Antibacterial activity against Bacillus cereus CIP 6624 after 18 hrs by agar dilution method; details: CIP 6624, 18 h; method in brief: as §1
Enterococcus gallinarum [13] = experiment: Antibacterial activity against Enterococcus gallinarum N489 after 18 hrs by agar dilution method; details: N489, 18 h; method in brief: as §1
Enterococcus hirae = experiment: Antibacterial activity against Enterococcus hirae CIP 5855 after 18 hrs by agar dilution method; details: CIP 5855, 18 h; method in brief: as §1
Enterococcus gallinarum [14] = experiment: Antibacterial activity against Enterococcus gallinarum CIP 105985 after 18 hrs by agar dilution method; details: CIP 105985, 18 h; method in brief: as §1
Staphylococcus aureus [15] = experiment: Antibacterial activity against Staphylococcus aureus CIP 53154 after 18 hrs by agar dilution method; details: CIP 53154, 18 h; method in brief: as §1
Enterococcus faecium [16] = experiment: Antibacterial activity against Enterococcus faecium N733 after 18 hrs by agar dilution method; details: N733, 18 h; method in brief: as §1
Enterococcus gallinarum [17] = experiment: Antibacterial activity against Enterococcus gallinarum N492 after 18 hrs by agar dilution method; details: N492, 18 h; method in brief: as §1
Bacillus cereus [18] = experiment: Antibacterial activity against Bacillus cereus N258 after 18 hrs by agar dilution method; details: N258, 18 h; method in brief: as §1
[19] = test system: Staphylococcus intermedius; experiment: Antibacterial activity against Staphylococcus intermedius N987 after 18 hrs by agar dilution method; details: N987, 18 h; method in brief: as §1
Enterococcus faecalis [20] = experiment: Antibacterial activity against Enterococcus faecalis N518 after 18 hrs by agar dilution method; details: N518, 18 h; method in brief: as §1
[21] = test system: Enterococcus casseliflavus; experiment: Antibacterial activity against Enterococcus casseliflavus N487 after 18 hrs by agar dilution method; details: N487, 18 h; method in brief: as §1
Enterococcus faecalis [22] = experiment: Antibacterial activity against Enterococcus faecalis CIP 103214 after 18 hrs by agar dilution method; details: CIP 103214, 18 h; method in brief: as §1
Bacillus cereus [23] = experiment: Antibacterial activity against Bacillus cereus N349 after 18 hrs by agar dilution method; details: N349, 18 h; method in brief: as §1
Enterococcus durans = experiment: Antibacterial activity against Enterococcus durans CIP 104999 after 18 hrs by agar dilution method; details: CIP 104999, 18 h; method in brief: as §1
Staphylococcus aureus [24] = experiment: Antibacterial activity against Staphylococcus aureus CIP 5710 after 18 hrs by agar dilution method; details: CIP 5710, 18 h; method in brief: as §1
Enterococcus faecalis [25] = experiment: Antibacterial activity against Enterococcus faecalis CIP 104676 after 18 hrs by agar dilution method; details: CIP 104676, 18 h; method in brief: as §1
Staphylococcus aureus [26] = experiment: Antibacterial activity against Staphylococcus aureus CIP 483 after 18 hrs by agar dilution method; details: CIP 483, 18 h; method in brief: as §1
Enterococcus faecium [27] = experiment: Antibacterial activity against Enterococcus faecium N490 after 18 hrs by agar dilution method; details: N490, 18 h; method in brief: as §1
Enterococcus avium = experiment: Antibacterial activity against Enterococcus avium CIP 104053 after 18 hrs by agar dilution method; details: CIP 104053, 18 h; method in brief: as §1
Enterococcus faecalis [28] = experiment: Antibacterial activity against Enterococcus faecalis N520 after 18 hrs by agar dilution method; details: N520, 18 h; method in brief: as §1
Enterococcus faecium [29] = experiment: Antibacterial activity against Enterococcus faecium CIP 107387 after 18 hrs by agar dilution method; details: CIP 107387, 18 h; method in brief: as §1
Staphylococcus aureus [30] = experiment: Antibacterial activity against Staphylococcus aureus CIP 7625 after 18 hrs by agar dilution method; details: CIP 7625, 18 h; method in brief: as §1
Enterococcus faecium [31] = experiment: Antibacterial activity against Enterococcus faecium N823 after 18 hrs by agar dilution method; details: N823, 18 h; method in brief: as §1
Enterococcus faecalis [32] = experiment: Antibacterial activity against Enterococcus faecalis N491 after 18 hrs by agar dilution method; details: N491, 18 h; method in brief: as §1
Enterococcus faecium [33] = experiment: Antibacterial activity against Enterococcus faecium N507 after 18 hrs by agar dilution method; details: N507, 18 h; method in brief: as §1
Staphylococcus aureus [34] = experiment: Antibacterial activity against Staphylococcus aureus CIP 53156 after 18 hrs by agar dilution method; details: CIP 53156, 18 h; method in brief: as §1
Streptococcus agalactiae = experiment: Antibacterial activity against Streptococcus agalactiae CIP 103227 after 18 hrs by agar dilution method; details: ATCC 13813, 18 h; method in brief: as §1
Listeria innocua = experiment: Antibacterial activity against Listeria innocua E044 after 18 hrs by agar dilution method; details: E044, 18 h; method in brief: as §1
Listeria monocytogenes [35] = experiment: Antibacterial activity against Listeria monocytogenes CIP 103575 after 18 hrs by agar dilution method; details: CIP 103575, 18 h; method in brief: as §1
[36] = test system: Enterococcus casseliflavus; experiment: Antibacterial activity against Enterococcus casseliflavus CIP 103018 after 18 hrs by agar dilution method; details: CIP 103018, 18 h; method in brief: as §1
Listeria monocytogenes [37] = experiment: Antibacterial activity against Listeria monocytogenes N836 after 18 hrs by agar dilution method; details: N836, 18 h; method in brief: as §1
[38] = test system: Staphylococcus lugdunensis; experiment: Antibacterial activity against Staphylococcus lugdunensis ATCC 43809 after 18 hrs by agar dilution method; details: ATCC 43809, 18 h; method in brief: as §1
MRC5 [39] = experiment: Cytotoxicity against human MRC5 cells assessed as growth inhibition at 10^-5 M after 72 hrs by MTS assay relative to control; details: MRC5, 72 h, read-out: GI
Method in brief: (§2)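 Cells from ATCC; HCT-116 grown in RPMI 1640 and MRC5 in DMEM, each with 10% FCS and 1% glutamine, 37 °C, 5% CO2. Seeded at 2.5 × 10^3 cells/well, cultured 24 h, then exposed to compounds at 1 and 10 μM final for 72 h. MTS read-out, absorbance 490 nm; percent index from treated/control OD490 × 100, three experiments.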

HCT-116 [40] = experiment: Cytotoxicity against human HCT116 cells assessed as growth inhibition at 10^-6 M after 72 hrs by MTS assay relative to control; details: HCT-116, 72 h, read-out: GI; method in brief: as §2
HCT-116 [41] = experiment: Cytotoxicity against human HCT116 cells assessed as growth inhibition at 10^-5 M after 72 hrs by MTS assay relative to control; details: HCT-116, 72 h, read-out: GI; method in brief: as §2
MRC5 [42] = experiment: Cytotoxicity against human MRC5 cells assessed as growth inhibition at 10^-6 M after 72 hrs by MTS assay relative to control; details: MRC5, 72 h, read-out: GI; method in brief: as §2

CN[C@H](CC(C)C)C(=O)N[C@H]1C(=O)N[C@@H](CC(N)=O)C(=O)N[C@H]2C(=O)N[C@H]3C(=O)N[C@H](C(=O)N[C@H](C(=O)O)c4cc(O)cc(O)c4-c4cc3ccc4O)[C@H](O)c3ccc(c(Cl)c3)Oc3cc2cc(c3O[C@@H]2O[C@H](CO)[C@@H](O)[C@H](O)[C@H]2O[C@H]2C[C@](C)(N)[C@H](O)[C@H](C)O2)Oc2ccc(cc2Cl)[C@H]1O [VANCOMYCIN]
1.3 µM: MIC (Enterococcus faecalis [22])
0.6 µM: MIC [1] | MIC [5] | MIC [7] | MIC (Mammaliicoccus sciuri) | MIC [9] | MIC (Staphylococcus aureus [10]) | MIC (Staphylococcus aureus [15]) | MIC [19] | MIC (Enterococcus faecalis [20]) | MIC (Bacillus cereus [23]) | MIC (Staphylococcus aureus [24]) | MIC (Staphylococcus aureus [26]) | MIC (Enterococcus faecalis [28]) | MIC (Enterococcus faecium [33]) | MIC [38]
0.2 µM: MIC (Staphylococcus aureus [6])
0.1 µM: MIC (Bacillus spizizenii)
5 µM: MIC (Enterococcus gallinarum [13]) | MIC (Enterococcus gallinarum [14]) | MIC (Enterococcus gallinarum [17]) | MIC (Enterococcus faecalis [25])
22 µM: MIC (Enterococcus faecium [27])
2.7 µM: MIC (Staphylococcus aureus [3]) | MIC [21] | MIC (Staphylococcus aureus [30]) | MIC [36]
0.3 µM: MIC (Corynebacterium striatum) | MIC (Bacillus cereus [2]) | MIC (Listeria monocytogenes [4]) | MIC (Listeria monocytogenes [8]) | MIC (Enterococcus faecium [11]) | MIC (Bacillus cereus [12]) | MIC (Enterococcus hirae) | MIC (Bacillus cereus [18]) | MIC (Enterococcus durans) | MIC (Enterococcus avium) | MIC (Staphylococcus aureus [34]) | MIC (Streptococcus agalactiae) | MIC (Listeria innocua) | MIC (Listeria monocytogenes [35]) | MIC (Listeria monocytogenes [37])
> 86 µM: MIC (Enterococcus faecium [16]) | MIC (Enterococcus faecium [29]) | MIC (Enterococcus faecium [31]) | MIC (Enterococcus faecalis [32])

C=C1C[C@@H](O)[C@H]2C(C)(C)CCC[C@]2(C)[C@H]1CCC1=CC(=O)OC1O (stereo not given in full)
28%: inhibition of growth at 10 µM (MRC5 [39])
38%: inhibition of growth at 10 µM (HCT-116 [41])
5%: inhibition of growth at 1 µM (MRC5 [42])
0%: inhibition of growth at 1 µM (HCT-116 [40])
